Screens: PubChem, several laboratories
RanGTP-Impb inh: disruptors of Ran-importin-beta complex formation – biochemical, FRET, CFP-Ran, YFP-importin-beta, homogeneous, primary screen; cell-free CFP-Ran/YFP-importin-beta FRET ratio; inhibition, % (concentration not given with the values); hit rate 1.1% among 300,000; AID 2216;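 active = more than half of the replicate wells show a fall in the fluorescence ratio signal beyond about 16%, limit read from the data, passing the limit was not always enough; inconclusive = exactly half of the replicate wells pass the set limit; inactive = fewer than half of replicates pass the limit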;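 also: 0% = DMSO wells and 100% = Ran loaded with GDP instead of GTP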
Runt-SMMHC FRET: inhibitors of human RUNX1 Runt domain binding to CBFb-SMMHC | Q01196+Q13951 | Cerulean-Runt/Venus-CBFb-SMMHC FRET ratio 530/480, 1 h | inhibition, % at 20 µM | hit rate 0.74% among 220,000 | AID 1434;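 active = mean inhibition across duplicate retests at 20 µM reaching about 50%, limit read from the data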;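 also: 0% = DMSO wells and 100% = wells with excess untagged CBFb-SMMHC; inhibitors lower the FRET ratio by blocking Runt binding to CBFb-SMMHC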
Target sequence (Q01196 whole entry, looked up, the tested form may be a part): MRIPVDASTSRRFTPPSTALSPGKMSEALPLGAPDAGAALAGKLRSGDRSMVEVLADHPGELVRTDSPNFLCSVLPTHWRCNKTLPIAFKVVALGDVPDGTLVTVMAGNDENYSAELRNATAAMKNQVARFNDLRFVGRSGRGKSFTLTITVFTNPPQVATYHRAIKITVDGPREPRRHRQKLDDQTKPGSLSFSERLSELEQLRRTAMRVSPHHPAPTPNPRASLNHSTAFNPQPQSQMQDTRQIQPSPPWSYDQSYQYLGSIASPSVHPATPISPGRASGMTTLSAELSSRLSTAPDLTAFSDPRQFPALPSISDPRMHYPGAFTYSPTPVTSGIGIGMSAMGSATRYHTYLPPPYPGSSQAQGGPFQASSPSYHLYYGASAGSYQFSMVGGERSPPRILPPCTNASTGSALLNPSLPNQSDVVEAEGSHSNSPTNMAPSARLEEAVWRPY
Target sequence (Q13951 whole entry, looked up, the tested form may be a part): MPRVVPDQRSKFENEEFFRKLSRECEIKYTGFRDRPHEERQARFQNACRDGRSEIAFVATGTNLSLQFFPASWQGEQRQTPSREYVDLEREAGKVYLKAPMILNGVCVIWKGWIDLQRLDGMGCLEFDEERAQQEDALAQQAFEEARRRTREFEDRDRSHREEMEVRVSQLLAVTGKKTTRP
14-3-3 Bad PPI: disrupts binding of bovine 14-3-3 zeta to phospho-Bad peptide; P63103; TR-FRET 14-3-3zeta/Dy647-pBad peptide displacement, 1 h; inhibition, % at 21.7 µM; hit rate 0.71% among 220,000; AID 781;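 active = inhibition above about 70%, limit read from the data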;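 also: 0% = full 14-3-3 plus peptide FRET controls and 100% = background without 14-3-3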
Hck Nef HTS: blocks Nef-activated human Hck kinase. P08631. AID 463187. inhibition, % at 20 µM. hit rate 0.68% among 220,000. Recombinant Hck-YEEI plus Nef, Z-Lyte FRET kinase assay;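 active = Hck-Nef kinase inhibition above about 50%, limit read from the data; inactive = inhibition below that limit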;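 also: 0% = DMSO with Hck plus Nef and 100% = Hck alone without Nef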
Runt-CBFb FRET: blocks binding of human RUNX1 Runt domain to CBFb | Q01196+Q13951 | Cerulean-Runt/Venus-CBFb FRET ratio 530/480, 1 h | inhibition, % at 20 µM | hit rate 0.46% among 220,000;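 active = inhibition over about 50% at 20 µM in the single-dose screen, limit read from the data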;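 also: 0% = DMSO wells and 100% = excess unlabeled CBFb competitor control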
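Schedule: protein complex preformed 1 h, compound exposure 1 h, room temperature, dark; test system: Cerulean-labeled Runt domain protein; amount: 100 nM per protein; buffer or medium: Tris 50 mM pH 7.5, KCl, K2SO4, 0.01% BSA; read-out: loss of energy transfer signal; detection: FRET fluorescence; controls: 5 µM unlabeled CBFb as full-inhibition high control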
TbHK1 inh: blocks Trypanosoma brucei hexokinase 1 activity; recombinant TbHK1, G6PDH-coupled NADH A340; inhibition, % at 10 µM; hit rate 0.11% among 220,000; AID 1430;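 active = inhibition of 50% or more in the single-dose primary screen; inactive = inhibition below 50%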
Hck-Nef confirm: Hck-Nef kinase inhibition, confirmation; shares compounds with Hck Nef HTS; Recombinant Hck-YEEI:Nef, Z-Lyte FRET kinase assay; calls only at 10 µM; hit rate 28% among 1,300;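 active = average inhibition of at least 50%, with Z-scores no higher than 3 in both the phospho-tyrosine peptide and fluorescence counterscreens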
* marks the source's active call; other numbers are inactive results; i = inactive; ? = inconclusive; / = no result given; + = active, no number; [ ] = another dose, or the depositor's remark. Shown are actives, neighbours in structure and some others; about 2.2% of the full set was active somewhere.

SMILES	RanGTP-Impb inh	Runt-SMMHC FRET	14-3-3 Bad PPI	Hck Nef HTS	Runt-CBFb FRET	TbHK1 inh	Hck-Nef confirm
CC(C)c1cc(=O)oc2c3c4c(cc12)CCCN4CCC3	29.0*	-3.4	13.1	52.0*	14.5	-19.5	/
CCN(CC)c1ccc(/C=N/N2CCN(Cc3ccccc3)CC2)cc1	0.6	12.3	5.3	57.4*	2.0	-26.4	i
CN(Cc1ccccc1F)C(=O)c1ccccc1Sc1ccccc1C#N	-1.9	/	/	/	/	/	/
CCOC(=O)c1c(NC(C)=O)sc2c1CCN(Cc1ccccc1)C2	86.7*	/	/	/	/	/	/
COc1ccc(C2=NN(C(=O)c3ccco3)C(c3cc4ccccc4nc3Cl)C2)cc1 (stereo not given)	-1.4	-2.8	39.1	50.9*	-2.9	-11.6	i
COc1ccc2nc3sc(C(=O)NCc4cccs4)c(N)c3cc2c1	-9.8	22.3	0.1	5.2	11.5	-3.1	/
Cc1cc(C)c(CN2CCC(n3nccc3NC(=O)C3CCOC3)CC2)cc1C (stereo not given)	1.6	/	/	/	/	/	/
Cc1ccccc1Nc1ncnc2c1cnn2-c1ccccc1	-1.1	2.1	10.0	56.0*	0.9	7.6	+
Cc1cc(/C=C2\SC(=S)NC2=O)c(C)n1C1CC1	8.3	-50.3	0.5	4.4	9.7	-3.2	/
O=C(N/N=C/c1ccc2c(c1)OCO2)c1ccc(COc2cccc3cccnc23)cc1	0.5	-2.1	-8.8	7.5	1.2	-4.0	/
N=c1c(C(=O)NCc2ccc(F)cc2)cc2c(=O)n3ccccc3nc2n1CCCN1CCOCC1	/	65.3*	1.6	69.3*	12.5	-3.3	/
CSc1nc(N(C)C)nc(N2CC(=O)N(CCNS(=O)(=O)c3ccc(C)cc3)C2=N)n1	-0.9	0.8	-21.3	1.6	-1.1	15.2	/
CC1(c2ccccc2Cl)NC(=O)N(CC(=O)Nc2ccc3c(c2)OCO3)C1=O (stereo not given)	3.8	-0.5	-6.3	24.0	-1.7	-4.1	/
CCC(=O)OC1(C)C(=O)C2=COC(c3ccc(OC)cc3)=CC2=C(Br)C1=O (stereo not given)	-29.3	-45.5	8.3	81.0*	12.7	-32.9	i
CC1(C)CC[C@]2(CO)[C@@H](O)C[C@]3(C)C(=CCC4[C@@]5(C)CC[C@H](O)C(C)(C)C5CC[C@]43C)[C@@H]2C1 (stereo not given in full)	2.8	/	/	/	/	/	/
Cc1ccccc1OCC(=O)NCCCNC(=O)c1cccnc1	0.5	/	/	/	/	/	/
O=C(NNC(=S)Nc1ccccc1)C1CC1	-2.6	-3.1	-9.5	-1.4	1.4	-5.9	/
CCn1c(C)nc2cc(C(=O)N/N=C/c3ccc(O)c(O)c3O)ccc21	4.2	13.6	36.4	74.9*	29.1	6.1	+
CC(C)Nc1ccc(Nc2ccnc3cc4ccccc4cc23)cc1	1.6	8.1	-1.5	69.5*	7.3	-14.9	+
Clc1ccc2[nH]c3c(c2c1)CCc1cn[nH]c1-3	-3.7	-1.3	6.3	59.6*	4.0	-1.6	+
CC/C(C)=N/Nc1nc(-c2cc3cccc(OC)c3oc2=O)cs1	0.3	-13.9	-7.5	57.2*	10.6	-24.1	i
Cc1ccsc1/C=N/NC(=O)c1cccnc1	9.9	2.8	1.6	23.1	5.6	-68.7	/
CC(=O)Nc1ccc(NC(=O)C(C)OC(=O)/C(C#N)=C/c2ccc(N(C)C)cc2)cc1 (stereo not given)	-44.9	/	/	/	/	/	/
C=CCn1c(SCC(=O)Nc2ccc(-c3nc4ccc(C)cc4s3)cc2)nnc1-c1ccccc1	4.4	1.9	91.9*[fluorescence artefact?]	78.0*	4.2	-58.9	+
Cc1ccc(N=Cc2cc(Cc3ccccc3Cl)cc([N+](=O)[O-])c2O)c(O)c1	-7.3	-44.3	37.2	55.8*	-17.8	11.9	i
SMILES	RanGTP-Impb inh	Runt-SMMHC FRET	14-3-3 Bad PPI	Hck Nef HTS	Runt-CBFb FRET	TbHK1 inh	Hck-Nef confirm
NS(=O)(=O)c1cnccc1Nc1ccc(Cl)c(Cl)c1	-5.7	-0.4	7.9	2.1	-0.4	-3.0	/
COC(=O)CCCC1=CC2=CC(=O)C(C)(OC(=O)c3cnc4ccccc4n3)C(=O)C2=CO1 (stereo not given)	-17.5	/	/	/	/	/	/
C#CCN(C(=O)CC1C(=O)NCCN1C/C=C/c1ccccc1)C1CCCCC1 (stereo not given)	2.3	1.1	-6.3	15.0	-0.3	-3.0	/
N#C/C(=C(/O)COC(=O)Cc1c[nH]c2ccccc12)c1nc2ccccc2[nH]1	1.1	12.9	-1.4	60.1*	6.2	-5.9	+
Cc1ccc(S(=O)(=O)/N=C2/C=C(Sc3ncn[nH]3)C(=O)c3ccccc32)cc1	/	42.9	88.4*[fluorescence artefact?]	4.9	14.1	34.8	/
CC1=CC(C)[C@H](/C=N/n2c(=O)[nH]c3c([nH]c4ccc(Br)cc43)c2=O)C(C)C1 (stereo not given in full)	-55.0	4.5	-11.9	60.7*	/	7.7	i
O=C(N/N=C/c1coc2ccccc2c1=O)c1cc(O)cc(O)c1	/	-46.5	-8.7	62.7*	-12.0	6.8	+
CCOc1ccc(C(=O)Nc2cc(-c3nc4ccccc4[nH]3)ccc2Cl)cc1[N+](=O)[O-]	?	-0.4	48.3	4.5	8.5	-10.7	/
COC(=O)c1c(Cl)c2n3ccccc3c(C)c(-c3ccccc3)c-2c1C(=O)OC	19.1*	-7.2	-0.2	1.8	0.8	-12.0	/
COc1ccc(S(=O)(=O)Nc2ccc(C(N)=O)cc2)cc1C(=O)N1CCCCCC1	-2.3	/	/	/	/	/	/
Cc1ccc(Nc2nc(N)nc(CCl)n2)cc1	1.3	1.9	4.2	-1.6	0.6	0.2	/
COc1ccc(-c2nc(-c3ccc(O)cc3O)cs2)cc1OC	-2.3	-4.2	-5.8	60.6*	-1.2	-16.0	+
COc1cc(/C=C2\SC(c3ccccc3)=NC2=O)cc(Cl)c1O	2.9	68.9*	-23.8	50.4*	44.1	-7.4	+
CCCCn1nc2cc(C(=O)NCc3ccc(OC(F)(F)F)cc3)ccc2c1OC	1.7	-4.3	70.8*	0.3	/	0.0	/
CN=c1scc(-c2ccco2)n1/N=C/c1ccc(O)c(O)c1	-2.3	9.4	-27.2	50.7*	7.4	-19.2	i
COc1ccc(Nc2ccnc(Nc3ccc(OC)cc3)n2)cc1	5.0	2.4	3.4	88.3*	-3.1	0.9	+
CCOC(=O)c1ccc2c(c1)C1C=CCC1C(C(=O)O)N2 (stereo not given)	/	1.3	64.9	59.2*	2.9	14.7	+
CCN1CCN(C(=O)c2ccc(N3CC4CC(C3)c3cccc(=O)n3C4)c(NC(=O)c3cc(OC)cc(OC)c3)c2)CC1 (stereo not given)	0.4	/	/	/	/	/	/
C[n+]1cccc2ccc3c(c21)OC(N)=C(C#N)C3c1ccccc1 (stereo not given)	2.5	-0.2	0.4	1.1	-18.9	-16.5	/
CCOC(=O)C(C)Sc1ccc2nnc(CCNS(=O)(=O)c3ccccc3)n2n1 (stereo not given)	4.9	2.5	5.0	10.3	-0.2	-7.1	/
